Measurements as given in ChEMBL document CHEMBL1126149, “Centrally acting alpha 1-adrenoceptor agonists based on hexahydronaphth[2,3-b]-1,4-oxazines and octahydrobenzo[g]quinolines” (1992).

Assays:
[1] = target: T1, Adrenergic receptor alpha-1 (Homo sapiens) (UniProt P35348+P25100+P35368); test: alpha-1-adrenergic activity by measuring their potency in rabbit ear artery based on noradrenaline; type: functional, tissue-based; settings: Oryctolagus cuniculus, target entry is the homologue from another species
Method in brief: (§1)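 Isolated rabbit ear artery segment, circular smooth muscle tension measured isometrically; cocaine blocks neuronal uptake, rauwolscine blocks α2-receptors. Cumulative noradrenaline curve (10^-10–10^-5 M) sets the maximum, then after washout a cumulative curve for the test drug. pD2 = −log molar concentration giving 50% of NA maximum; efficacy = drug maximum relative to NA. n = 3-5.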

Rattus norvegicus [2] = organism: Rattus norvegicus; test: alpha-1/alpha-2-agonistic activity by measuring their potency in pithed rat based on noradrenaline; type: functional
Method in brief: (§2)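 Pithed rats with jugular vein catheter for iv dosing and carotid catheter for arterial pressure, about 15 min equilibration. Single increasing iv doses are given and the rise in diastolic pressure is read to build a dose-response curve. pD2 is taken from that curve; efficacy is relative to noradrenaline. n = 3.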

Rattus norvegicus [3] = organism: Rattus norvegicus; test: Change in blood pressure was reported in pithed rat; type: functional; method in brief: as §2
[4] = target: T1, Adrenergic receptor alpha-1 (Homo sapiens); test: Alpha-1-adrenergic activity as efficacy in rabbit ear artery relative to noradrenaline; type: functional, tissue-based; settings: Oryctolagus cuniculus, target entry is the homologue from another species; method in brief: as §1
Rattus norvegicus [5] = organism: Rattus norvegicus; test: Alpha-1/alpha-2-agonistic activity by measuring their efficacy in pithed rat based on noradrenaline; type: functional; method in brief: as §2
[6] = target: T1, Adrenergic receptor alpha-1 (Homo sapiens); test: Alpha-1-adrenergic activity as potency in rabbit ear artery compared to noradrenaline; type: functional, tissue-based; settings: Oryctolagus cuniculus, target entry is the homologue from another species; method in brief: as §1
Rattus norvegicus [7] = organism: Rattus norvegicus; test: alpha-1/alpha-2-agonistic activity by measuring their efficacy in pithed rat based on noradrenaline; type: functional; method in brief: as §2
[8] = target: T1, Adrenergic receptor alpha-1 (Homo sapiens); settings: Oryctolagus cuniculus; Artery
[9] = target: T1, Adrenergic receptor alpha-1 (Homo sapiens); settings: Oryctolagus cuniculus; Artery; remark: listed apart in the source
Rattus norvegicus [10] = organism: Rattus norvegicus; test: Alpha-1/Alpha-2-agonistic activity by measuring their potency in pithed rat based on noradrenaline; type: functional; method in brief: as §2
Rattus norvegicus [11] = organism: Rattus norvegicus; test: Alpha-1/Alpha-2-agonistic activity by measuring their efficacy in pithed rat based on noradrenaline; type: functional; method in brief: as §2
[12] = target: T1, Adrenergic receptor alpha-1 (Homo sapiens); test: alpha-1-adrenergic activity by measuring their efficacy in rabbit ear artery based on noradrenaline; type: functional, tissue-based; settings: Oryctolagus cuniculus, target entry is the homologue from another species; method in brief: as §1
Rattus norvegicus [13] = organism: Rattus norvegicus; test: Alpha-1/alpha-2-agonistic activity by measuring their potency in pithed rat based on noradrenaline; type: functional; method in brief: as §2

SMILES | Increase in blood pressure (P/R) (Rattus norvegicus [3]) | E [4] | pD2 [6] | pD2 (Rattus norvegicus [10]) | E (Rattus norvegicus [11]) | also measured
COc1ccc([N+](=O)[O-])c2c1CC1C(C2)OCCN1C (centres undefined) | -22% | 85 | – | – | – | pD2 [1]: 5.45; pD2 (Rattus norvegicus [2]): 6; E (Rattus norvegicus [5]): 17
COc1ccc(SC)c2c1CC1C(CCCN1C)C2 (stereo in doubt; 33) [listing 1 of 2 here] | – | 109 | 8.4 | – | – | –
CCSc1ccc(OC)c2c1CC1CCCN(C)C1C2 (stereo in doubt; 31) [listing 1 of 2 here] | – | 97 | 6.46 | – | – | –
COc1ccc(SC)c2c1C[C@H]1[C@@H](C2)OCCN1C (stereo in doubt; 14) [listing 1 of 2 here] | -79% | – | – | – | – | E (Rattus norvegicus [7]): 76; pD2 (Rattus norvegicus [2]): 6.74
NC[C@H](O)c1ccc(O)c(O)c1 | – | – | – | – | – | E [8]: 100; PD2 [9]: 7.7
COc1ccc(SC)c2c1C[C@H]1[C@@H](C2)OCCN1C (stereo in doubt; 15) [listing 1 of 2 here] | -40% | – | – | 6.19 | 23 | –
COc1ccc(SC)c2c1C[C@H]1[C@@H](C2)OCCN1C (stereo in doubt; 14) [listing 2 of 2 here] | – | – | – | – | – | pD2 [1]: 7.5; E [12]: 110
COc1ccc(SC)c2c1CC1C(CCCN1C)C2 (stereo in doubt; 33) [listing 2 of 2 here] | -87% | – | – | 7.36 | 85 | –
COc1ccc(SC)c2c1C[C@H]1[C@@H](C2)OCCN1C (stereo in doubt; 15) [listing 2 of 2 here] | – | 100 | 5.4 | – | – | –
COc1ccc(SC)c2c1CC1C(CCCN1C)C2 (stereo in doubt; cis) [listing 1 of 2 here] | – | – | < 4 | – | – | –
CCN1CCOC2Cc3c(SC)ccc(OC)c3CC21 (centres undefined) | -84% | 98 | 7.42 | 6.84 | 79 | –
COc1ccc(SC)c2c1CC1C(CCCN1C)C2 (stereo in doubt; trans) | -79% | – | – | 6.92 | 72 | –
COc1ccc(SC)c2c1C[C@@H](N)CC2 | -94% | 98 | 7.48 | 7.92 | 73 | –
CCN1CC(C)OC2Cc3c(SC)ccc(OC)c3CC21 (centres undefined) | -34% | 93 | 6.47 | 6.45 | 29 | –
COc1ccc(SC)c2c1CC1C(CCCN1C)C2 (stereo in doubt; cis) [listing 2 of 2 here] | – | – | – | <4 | – | –
COc1ccc(SC)c2c1CC1C(C2)OC(C)CN1C (centres undefined) | – | 67 | – | – | – | pD2 [1]: 5.83; pD2 (Rattus norvegicus [2]): <4
CCSc1ccc(OC)c2c1CC1CCCN(C)C1C2 (stereo in doubt; 31) [listing 2 of 2 here] | -93% | – | – | 6.68 | 80 | –
CCSc1ccc(OC)c2c1CC1CCCN(C)C1C2 (stereo in doubt) [listing 1 of 2 here] | -25% | – | – | 6.12 | 18 | –
CCCN1CCOC2Cc3c(SC)ccc(OC)c3CC21 (centres undefined) | -76% | 98 | 6.78 | 6.18 | 38 | –
CCSc1ccc(OC)c2c1CC1CCCN(C)C1C2 (stereo in doubt) [listing 2 of 2 here] | – | – | < 4 | – | – | –
CCSc1ccc(OC)c2c1CC1OCCN(C)C1C2 (centres undefined) | -80% | 95 | – | – | – | pD2 [1]: 8.2; pD2 (Rattus norvegicus [2]): 6.48; E (Rattus norvegicus [5]): 86
CCC1CN(C)C2Cc3c(OC)ccc(SC)c3CC2O1 (centres undefined) | 0% | 42 | 5.35 | 6.1 | 20 | –
COc1ccc(Cl)c2c1CC1C(C2)OCCN1C (centres undefined) | -5% | 89 | 5.97 | – | 40 | pD2 (Rattus norvegicus [13]): 5.89
